According to ChEMBL document CHEMBL4138109, “Synthesis and structure-activity relationships of novel fused ring analogues of Q203 as antitubercular agents” (Eur J Med Chem, 2017):
In brackets after ≈: the same amount, converted by molar mass.

Key:
[1] = tested on: Mycobacterium tuberculosis; experiment: Antimycobacterial activity against GFP expressing Mycobacterium tuberculosis H37Rv assessed as reduction in bacterial replication in culture broth medium; type: functional
Procedure, shortened: (§1)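 H37Rv expressing GFP, grown either in liquid broth (extracellular) or inside macrophages (intracellular). The value is MIC80, the lowest concentration that inhibits growth by 80%, averaged from two independent measurements.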

[2] = tested on: Mycobacterium tuberculosis; experiment: Antimycobacterial activity against GFP expressing Mycobacterium tuberculosis H37Rv infected in mouse RAW264.7 cells assessed as reduction in bacterial replication after 5 days by confocal microscopic method; type: functional; conditions: 120 h; procedure, shortened: as §1
[3] = Half life in human liver microsomes; type: ADME, microsome
[4] = Half life in rat liver microsomes; type: ADME, microsome
[5] = Half life in mouse at 2 mg/kg, iv; type: ADME, organism-based; conditions: in vivo
Procedure, shortened: (§2)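 Mice received a single intravenous dose of 2 mg/kg or an oral dose of 10 mg/kg. Drug concentrations were measured in plasma, with sampling that extended to 24 h, and the pharmacokinetic parameters were derived from the plasma concentration–time profiles.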

[6] = Clearance in mouse at 2 mg/kg, iv; type: ADME, organism-based; conditions: in vivo; procedure, shortened: as §2
[7] = Volume of distribution at steady state in mouse at 2 mg/kg, iv; type: ADME, organism-based; conditions: in vivo, read-out: Vdss; procedure, shortened: as §2
[8] = Cmax in mouse at 10 mg/kg, po; type: ADME, organism-based; set-up: dose 10 mg/kg, route oral; conditions: in vivo; procedure, shortened: as §2
[9] = Half life in mouse at 10 mg/kg, po; type: ADME, organism-based; conditions: in vivo; procedure, shortened: as §2
[10] = Tmax in mouse at 10 mg/kg, po; type: ADME, organism-based; conditions: in vivo; procedure, shortened: as §2
[11] = AUC (0 to infinity) in mouse at 10 mg/kg, po; type: ADME, organism-based; set-up: dose 10 mg/kg, route oral, time infinity; conditions: in vivo; procedure, shortened: as §2
[12] = Oral bioavailability in mouse at 10 mg/kg; type: ADME, organism-based; conditions: in vivo; procedure, shortened: as §2

| Compound | MIC80 [1] [µM] | MIC80 [2] [µM] | half-life [3] [min] | half-life [4] [min] | half-life [5] [min] | clearance [6] [L/h/kg] | Vd [7] [L/kg] | Cmax [8] [µg/mL] | half-life [9] [h] | Tmax [10] [min] | AUC(0-inf) [11] [µg·h/mL] | bioavailability [12] [%] |
| --- | --- | --- | --- | --- | --- | --- | --- | --- | --- | --- | --- | --- |
| CCc1nc2ccc(Cl)cn2c1C(=O)NCc1ccc2c(c1)OCO2 | 0.082 (≈ 0.0293 µg/mL) | 0.009 (≈ 0.00322 µg/mL) | 7.4 | 2.1 | – | – | – | – | – | – | – | – |
| NNC(=O)c1ccncc1 [ISONIAZID] | 0.49 (≈ 0.0672 µg/mL) | 0.2 (≈ 0.0274 µg/mL) | – | – | – | – | – | – | – | – | – | – |
| CCc1nc2cc(Cl)ccn2c1C(=O)NCc1ccc2oc(C3CCCCC3)nc2c1 | 0.082 (≈ 0.0358 µg/mL) | 0.082 (≈ 0.0358 µg/mL) | 10.2 | 9.5 | – | – | – | – | – | – | – | – |
| CCc1nc2ccc(Cl)cn2c1C(=O)NCc1ccc(N2CCC(c3ccc(OC(F)(F)F)cc3)CC2)cc1 [TELACEBEC] | 0.004 (≈ 0.00223 µg/mL) | 0.001 (≈ 0.000557 µg/mL) | – | – | – | – | – | – | – | – | – | – |
| CCc1nc2cc(Cl)ccn2c1C(=O)NCc1ccc2oc(-c3ccc(OC(F)(F)F)cc3)nc2c1 | 0.009 (≈ 0.00463 µg/mL) | < 0.001 | > 120 | > 120 | 1080 | 0.036 | 1.2 | 5.56 | 36.3 | 60 | 116 | 40.1 |
| CCc1nc2ccc(Cl)cn2c1C(=O)NCc1ccc2oc(-c3ccc(OC(F)(F)F)cc3)nc2c1 | 0.027 (≈ 0.0139 µg/mL) | 0.009 (≈ 0.00463 µg/mL) | > 120 | > 120 | – | – | – | – | – | – | – | – |
| CCc1nc2ccc(Cl)cn2c1C(=O)NCc1ccc2oc(C3CCCCC3)nc2c1 | 0.082 (≈ 0.0358 µg/mL) | 0.082 (≈ 0.0358 µg/mL) | 17 | 5.2 | – | – | – | – | – | – | – | – |
| CCc1nc2ccc(Cl)cn2c1C(=O)NCc1ccc2oc(CN3CCOCC3)nc2c1 | 2.67 (≈ 1.21 µg/mL) | 2.22 (≈ 1.01 µg/mL) | 17 | 14.1 | – | – | – | – | – | – | – | – |
| CCc1nc2ccc(Cl)cn2c1C(=O)NCc1ccc2ccccc2c1 | 0.031 (≈ 0.0113 µg/mL) | 0.062 (≈ 0.0226 µg/mL) | 6.9 | 3.1 | – | – | – | – | – | – | – | – |
| CCc1nc2ccc(Cl)cn2c1C(=O)NCc1ccc2oc(-c3ccc(F)cc3)nc2c1 | 0.009 (≈ 0.00404 µg/mL) | 0.003 (≈ 0.00135 µg/mL) | 25.6 | 54.3 | – | – | – | – | – | – | – | – |
| CCc1nc2cc(Cl)ccn2c1C(=O)NCc1ccc2oc(-c3ccc(F)cc3)nc2c1 | 0.082 (≈ 0.0368 µg/mL) | 0.74 (≈ 0.332 µg/mL) | 103 | > 120 | – | – | – | – | – | – | – | – |
| CCc1nc2cc(Cl)ccn2c1C(=O)NCc1ccc2oc(C)nc2c1 | 1.53 (≈ 0.564 µg/mL) | 0.74 (≈ 0.273 µg/mL) | > 120 | 10.3 | – | – | – | – | – | – | – | – |
| CCc1nc2cc(Cl)ccn2c1C(=O)NCc1ccc2oc(CN3CCOCC3)nc2c1 | 13.7 (≈ 6.22 µg/mL) | 6.67 (≈ 3.03 µg/mL) | 23.2 | 18.9 | – | – | – | – | – | – | – | – |
| CCc1nc2ccc(Cl)cn2c1C(=O)NCc1ccc2oc(C)nc2c1 | 0.2 (≈ 0.0738 µg/mL) | 0.082 (≈ 0.0302 µg/mL) | 32.2 | 5.8 | – | – | – | – | – | – | – | – |
| CCc1nc2cc(Cl)ccn2c1C(=O)NCc1ccc2ccccc2c1 | 0.12 (≈ 0.0437 µg/mL) | 1 (≈ 0.364 µg/mL) | 23.7 | 6.3 | – | – | – | – | – | – | – | – |
